# ChEMBL document CHEMBL2417356, “Identification of 2,3-disubstituted pyridines as potent, orally active PDE4 inhibitors” (Bioorg Med Chem, 2013)
# Calls of active or inactive are those of the source. The rule behind the calls is not given here.
# Key:
# [1] = organism: Cavia porcellus; test: (§1) Inhibition of Hartley guinea pig eosinophil PDE4 assessed as cAMP hydrolysis by two-step radioisotope method
# In short: (§2)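 PDE4 purified from eosinophils of male Hartley guinea pigs (~500 g) given 5 mg polymyxin B. Activity measured by a modified two-step radioisotope method with [3H]cAMP substrate, quantifying hydrolyzed cAMP. IC50 taken as the concentration giving 50% inhibition of hydrolysis, from concentration–response curves. Three experiments per agent.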
# [2] = as §1; design: species or system Cavia porcellus; in short: as §2
# [3] = organism: Cavia porcellus; test: Inhibition of Hartley guinea pig eosinophil PDE4 assessed as cAMP hydrolysis at 100 nM by two-step radioisotope method relative to control
# [4] = tested on: Mus musculus; test: Antiinflammatory activity in mouse assessed as inhibition ovalbumin-induced eosinophil infiltration into lung at 10 mg/kg, po administered 30 mins prior to ovalbumin challenge followed by once per day compound administration measured after 2 days relative to vehicle-treated control; assay type: functional
# In short: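 Male mice, 5 weeks old, OVA-sensitized. Dosed orally 30 min before intranasal OVA challenge and once daily for the next 2 days. Challenge given 7 days after the last sensitizing OVA injection, under anaesthesia. Bronchoalveolar lavage under pentobarbital 3 days post-challenge. BALF diluted 10-fold in Turk's solution and living infiltrated cells counted. % inhibition calculated against vehicle group.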
# [5] = tested on: Cavia porcellus; test: Bronchodilatory activity in ovalbumin-treated guinea pig at 10 mg/kg, po administered 1 hr prior to ovalbumin challenge relative to vehicle-treated control; assay type: functional
# In short: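 Male guinea pigs OVA-sensitized at 3 weeks old, studied 6 weeks later. Anesthetized, tracheally cannulated and ventilated with room air at 60 strokes/min. Air-overflow measured by the Konzett-Rössler method. Bronchospasm induced by i.v. OVA via hind-paw vein. Peak response taken within 10 min of challenge as % of theoretical maximum. Oral dosing 1 h before challenge; % inhibition against vehicle.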
IC50 [2] [nM],inhibition [3] [%],Compound,further results
–,3,Brc1cccc(Sc2ncccc2OCCCCc2ccncc2)c1,–
–,60,Brc1cccc(Sc2ncccc2OCCc2cccnc2)c1,–
–,56,Brc1cccc(Sc2ncccc2OCCc2ccncc2)c1,–
34,80,Brc1cccc(Sc2ncccc2OCCCc2ccncc2)c1,Activity [5]: 77%; inhibition in vivo at 10 mg/kg [4]: 50%
–,69,Brc1cccc(Sc2ncccc2OCCCc2cccnc2)c1,–

# The next lines start with the compound.
Compound,IC50 [2] [nM],inhibition [3] [%],further results
O=C(c1cccc(Br)c1)c1ccccn1,–,–,inhibition [1]: inactive
N#CCCCOc1cccnc1Sc1cccc(Br)c1,104,–,–
Brc1cccc(Sc2ncccc2OCCCCc2cccnc2)c1,–,5,–
COc1ccc(C2CNC(=O)C2)cc1OC1CCCC1 (centres undefined) [ROLIPRAM],54,–,inhibition in vivo at 10 mg/kg [4]: 39%
Brc1cccc(Sc2ncccc2OCCCc2ccccn2)c1,–,10,–
